Active and inactive are the calls of the source. The calls are words filed in the database; no cut-off is given here.
How the values were obtained:
HepG2 [1] = experiment: Suppression of rotenone-induced ATP depletion in human HepG2 cells assessed as increase in rescue of ATP level at 1 uM incubated for 2 hrs by Celltiter-Glo assay; assay type: functional, cell-based
Summary of the method: (§1)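 HepG2 cells seeded 10×10^3 per well in 1 g/L glucose, 2% FBS medium the day before. Switched to glucose- and FBS-free medium containing 10 µM rotenone, with compound added at the same time, 2 h at 37 °C. ATP read by CellTiter-Glo luminescence, normalized to DMSO cells without rotenone. Mean ± SEM of ≥3 independent runs. Complex III inhibitors, where used, at 50 nM.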

HepG2 [2] = experiment: Cytotoxicity against human HepG2 cells assessed as reduction in cell viability incubated for 24 hrs by Celltiter-blue assay; assay type: cell-based; settings: HepG2, 24 h
SH-SY5Y [3] = experiment: Cytotoxicity against human SH-SY5Y cells assessed as reduction in cell viability incubated for 24 hrs by Celltiter-blue assay; assay type: cell-based
[4] = Suppression of rotenone-induced ATP depletion in human HepG2 cells incubated for 2 hrs by Celltiter-Glo assay; assay type: functional, cell-based; settings: HepG2, 2 h; summary of the method: as §1
[5] = biological target: NAD(P)H dehydrogenase [quinone] 1 (Homo sapiens) (UniProt P15559); experiment: Substrate activity at recombinant NQO1 (unknown origin) assessed as reduction in NADH level at 20 uM measured for 6 mins by microplate reader analysis
NAD(P)H dehydrogenase [quinone] 1 (Homo sapiens), sequence (P15559 whole entry): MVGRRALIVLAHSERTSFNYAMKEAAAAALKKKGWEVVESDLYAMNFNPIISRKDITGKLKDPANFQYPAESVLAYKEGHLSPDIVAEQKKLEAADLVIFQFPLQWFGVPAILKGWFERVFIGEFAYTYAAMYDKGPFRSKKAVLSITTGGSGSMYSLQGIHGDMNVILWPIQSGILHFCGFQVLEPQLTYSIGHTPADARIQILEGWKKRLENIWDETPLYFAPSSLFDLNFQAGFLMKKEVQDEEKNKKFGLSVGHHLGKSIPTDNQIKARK

HepG2 [6] = experiment: Suppression of rotenone-induced ATP depletion in human HepG2 cells assessed as increase in rescue of ATP level at 0.1 to 1 uM incubated for 2 hrs by Celltiter-Glo assay; assay type: functional, cell-based; settings: dose microM 0.1-1, time 2.0 hrs; summary of the method: as §1
[7] = Cytotoxicity against human HepG2 cells assessed as cell viability at 25 uM incubated for 24 hrs by Celltiter-blue assay relative to control; assay type: cell-based; settings: read-out: Activity
Summary of the method: (§2)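 HepG2 or SH-SY5Y seeded 10×10^3 per well the day before in 1 g/L glucose medium with 2% FBS. Medium replaced with fresh 2% FBS, 1 g/L glucose medium containing compound (25 µM) for 24 h at 37 °C. CellTiter-Blue added for 4 h, fluorescence read at 560/590 nm. Viability given as % of vehicle/untreated cells. Mean ± SEM of ≥3 independent runs.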

[8] = Suppression of rotenone-induced ATP depletion in human HepG2 cells assessed as rescue of ATP level incubated for 2 hrs by Celltiter-Glo assay relative to control; assay type: functional; design: concentration or dose not given beside the values; summary of the method: as §1
SH-SY5Y [9] = experiment: Cytotoxicity against human SH-SY5Y cells assessed as reduction in cell viability at 25 uM incubated for 24 hrs by Celltiter-blue assay; assay type: cell-based; summary of the method: as §2
[10] = Cytotoxicity against […] assessed as reduction in cell viability by WST-1 assay; assay type: cell-based; settings: r28
SH-SY5Y [11] = experiment: Cytotoxicity against human SH-SY5Y cells assessed as reduction in cell viability by WST-1 assay; assay type: cell-based
HepG2 [12] = experiment: Cytotoxicity against human HepG2 cells assessed as cell reduction in cell viability at 25 uM incubated for 24 hrs by Celltiter-blue assay; assay type: cell-based; settings: hepg2, 24 h; summary of the method: as §2
[13] = biological target: NAD(P)H dehydrogenase [quinone] 1 (Homo sapiens) (UniProt P15559); experiment: Substrate activity at NQO1 in human HepG2 cells assessed as reduction in cell viability by WST-1 assay; assay type: cell-based
[14] = biological target: NAD(P)H dehydrogenase [quinone] 1 (Homo sapiens) (UniProt P15559); experiment: Substrate activity at NQO1 in human HepG2 cells assessed as reduction in cell viability in presence of NQO1 inhibitor dicoumarol by WST-1 assay; assay type: cell-based
[15] = (§3) Suppression of rotenone-induced ATP depletion in human HepG2 cells assessed as rescue of ATP level at 5 uM incubated for 2 hrs by Celltiter-Glo assay relative to control; assay type: functional; summary of the method: as §1
HepG2 [16] = experiment: Suppression of rotenone-induced ATP depletion in human HepG2 cells assessed as rescue of ATP level at 5 uM incubated for 2 hrs in presence of complex III inhibitor myxothiazol by Celltiter-Glo assay; assay type: functional, cell-based; summary of the method: as §1
HepG2 [17] = experiment: Suppression of rotenone-induced ATP depletion in human HepG2 cells assessed as rescue of ATP level at 5 uM incubated for 2 hrs in presence of complex III inhibitor antimycin by Celltiter-Glo assay; assay type: functional, cell-based; summary of the method: as §1
[18] = Cytoprotection against rotenone-induced C57BL/6J mouse retinal ganglion cells loss assessed as cell survival at 10 uM incubated for 24 hrs by Hoechst 33342 staining based counting method (reference value: 41%); assay type: functional; settings: RGC, read-out: Activity
Summary of the method: (§4)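 Retinal explants from 6–8 month old female wild-type C57BL/6J mice, enucleated eyes placed in ice-cold HBSS. Explants incubated 24 h ex vivo in pre-warmed Neurobasal A with compounds in 0.1% DMSO, alone for toxicity or with 100 µM rotenone for activity. Hoechst 33342-stained nuclei (and anti-RBPMS-positive RGCs) counted in the central retina ganglion cell layer. Mean ± SEM, 1-way ANOVA with Tukey.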

[19] = Cytotoxicity against C57BL/6J mouse RGC cells at 20 uM incubated for 24 hrs by Hoechst 33342 staining based counting method; assay type: cell-based; summary of the method: as §4
HepG2 [20] = experiment: Suppression of rotenone-induced ATP depletion in human HepG2 cells assessed as rescue of ATP level at 5 uM incubated for 2 hrs in presence of NQO1 irreversible inhibitor ES936 by Celltiter-Glo assay; assay type: functional, cell-based
HepG2 [21] = experiment: Suppression of rotenone-induced ATP depletion in human HepG2 cells assessed as rescue of ATP level at 5 uM incubated for 2 hrs in presence of NQO1 inhibitor dicoumarol by Celltiter-Glo assay; assay type: functional, cell-based
HepG2 [22] = experiment: as §3; assay type: functional; summary of the method: as §1

For `CC1=C(CCCCCCCCCCO)C(=O)c2ccccc2C1=O`, the Activity (HepG2 [1]) was “inactive”.

In the case of `O=C1C(Cl)=C(NCCc2cccc(C(F)(F)F)c2)C(=O)c2ccccc21`, the Activity (HepG2 [1]) is reported as “Active”.

With `CC1=C(CCCC(=O)NCCc2ccc(O)cc2)C(=O)c2ccccc2C1=O` the IC50 (HepG2 [2]) was greater than 100 µM, the IC50 (SH-SY5Y [3]) was 76 µM and the EC50 [4] was 0.8 µM. The Activity [5] was “inactive” and the Activity (HepG2 [6]) was “Active”.

`O=C1C(Cl)=C(Nc2ccc(F)c(C(F)(F)F)c2)C(=O)c2ccccc21` showed a viability at 24 h, 25 µM [7] of 65.8% and an Activity [8] of 40.3%.

With `CCCCC1=C(C)C(=O)c2ccccc2C1=O` the Activity (SH-SY5Y [9]) was “Toxic”.

With `O=C1C(Nc2ccc(F)c(C(F)(F)F)c2)=C(SC(F)(F)F)C(=O)c2ccccc21` the Activity (SH-SY5Y [9]) was “Toxic”, the Activity [10] was “Non-Toxic” and the Activity (SH-SY5Y [11]) was “Non-Toxic”. The viability at 24 h, 25 µM [7] was 65.8%, the Activity [8] was 58.6% and the Activity [5] was “Active”. For the same compound, the Activity (HepG2 [12]) was “Toxic”, the Activity [13] was “Active” and the Activity (HepG2 [1]) was “Active”. The Activity [14] was “inactive”.

With `CC1=C(Sc2ccccc2)C(=O)c2ccccc2C1=O` the Activity (SH-SY5Y [9]) was “Toxic” and the Activity [15] was 70%.

For `CN(C)C1=C(Nc2ccccc2)C(=O)c2ccccc2C1=O`, the Activity (HepG2 [1]) was “Active”.

In the case of `O=C1C(Cl)=C(Nc2ccccc2)C(=O)c2ccccc21`, the Activity (HepG2 [1]) is reported as “Active”.

For `COC1=C(OC)C(=O)C(CCCCCCCCCCO)=C(C)C1=O` [IDEBENONE], the Activity (SH-SY5Y [9]) was “Toxic”, the Activity [15] was 70% and the IC50 (HepG2 [2]) was 64.5 µM. For the same compound, the viability at 24 h, 25 µM [7] was 92.8%, the IC50 (SH-SY5Y [3]) was 15.9 µM and the Activity (HepG2 [16]) was “inactive”. The Activity (HepG2 [17]) was “inactive”, the viability at 10 µM [18] was 73% and the Activity [8] was 44.3%. For the same compound, the EC50 [4] was 0.94 µM, the Activity [19] was “Toxic” and the Activity (HepG2 [6]) was “Active”.

With `CCNC1=C(Nc2ccccc2)C(=O)c2ccccc2C1=O` the Activity (SH-SY5Y [9]) was “Non-Toxic” and the Activity (HepG2 [1]) was “Active”.

In the case of `O=C1C(Nc2ccccc2)=C(Oc2ccccc2)C(=O)c2ccccc21`, the Activity (HepG2 [1]) is reported as “inactive”.

In the case of `O=C1C(Nc2cccc(C(F)(F)F)c2)=C(SC(F)(F)F)C(=O)c2ccccc21`, the Activity (SH-SY5Y [9]) is reported as “Toxic”, the Activity (HepG2 [12]) is reported as “Toxic” and the Activity (HepG2 [1]) is reported as “Active”.

In the case of `O=C1C(Cl)=C(Nc2cccc(C(F)(F)F)c2)C(=O)c2ccccc21`, the Activity (SH-SY5Y [9]) is reported as “Toxic”, the Activity (HepG2 [12]) is reported as “Toxic” and the Activity (HepG2 [1]) is reported as “Active”.

For `CCOC1=C(Nc2ccccc2)C(=O)c2ccccc2C1=O`, the Activity (SH-SY5Y [9]) was “Non-Toxic” and the Activity (HepG2 [1]) was “inactive”.

With `COC(=O)c1ccc(NC2=C(Cl)C(=O)c3ccccc3C2=O)cc1` the Activity (SH-SY5Y [9]) was “Toxic”, the Activity [15] was 70% and the Activity (HepG2 [12]) was “Toxic”.

With `O=C1C=C(Nc2ccc(F)c(C(F)(F)F)c2)C(=O)c2ccccc21` the Activity (SH-SY5Y [9]) was “Non-Toxic”, the viability at 24 h, 25 µM [7] was 35.6% and the Activity [8] was 54.5%.

With `COC1=C(Nc2cc(C(F)(F)F)ccc2F)C(=O)c2ccccc2C1=O` the Activity (SH-SY5Y [9]) was “Non-Toxic”, the Activity [10] was “Non-Toxic” and the Activity (SH-SY5Y [11]) was “Non-Toxic”. The Activity [13] was “Active”, the Activity (HepG2 [1]) was “Active” and the Activity [14] was “inactive”.

With `O=C1C(Cl)=C(Nc2cccc(O)c2)C(=O)c2ccccc21` the Activity [10] was “Non-Toxic”, the Activity (SH-SY5Y [11]) was “Non-Toxic” and the Activity [13] was “Active”. For the same compound, the Activity [14] was “inactive”.

In the case of `CC1=C(Nc2ccc(F)c(C(F)(F)F)c2)C(=O)c2ccccc2C1=O`, the Activity (HepG2 [20]) is reported as “inactive”, the Activity (SH-SY5Y [9]) is reported as “Non-Toxic” and the Activity [10] is reported as “Non-Toxic”. For the same compound, the IC50 (HepG2 [2]) was greater than 100 µM, the Activity (SH-SY5Y [11]) was “Non-Toxic” and the viability at 24 h, 25 µM [7] was 101%. The IC50 (SH-SY5Y [3]) was greater than 100 µM, the Activity (HepG2 [16]) was “inactive” and the Activity (HepG2 [17]) was “inactive”. The Activity [8] was 52.6%, the Activity (HepG2 [21]) was “inactive” and the EC50 [4] was 0.91 µM. The Activity [13] was “Active”, the Activity (HepG2 [6]) was “Active” and the Activity (HepG2 [1]) was “Active”. The Activity [14] was “inactive”.

With `O=C1C(Cl)=C(Nc2ccc(Nc3ccccc3)cc2)C(=O)c2ccccc21` the Activity (SH-SY5Y [9]) was “Toxic” and the Activity (HepG2 [12]) was “Toxic”.

With `NC1=C(Cl)C(=O)c2ccccc2C1=O` the Activity (HepG2 [22]) was “inactive”.
